Data on 28 molecules can be found in ChEMBL document CHEMBL3393025, “Discovery of dual leucine zipper kinase (DLK, MAP3K12) inhibitors with activity in neurodegeneration models” (J Med Chem, 2015).

Test [1] in a line: Neuroprotective activity in E14.5 rat embryo DRG neurons. The format is functional. Conditions: drg neuron. A digest of the protocol:
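DRG neurons freshly dissected from E14.5 rat embryos, plated at 1200−2000 cells/well on an astrocyte monolayer in DMEM/F12 with N3 supplement, 0.18% glucose and 25 ng/mL NGF. 200 μM uridine and 100 μM 5-fluorodeoxyuridine added next day. Cultured 4 days before axon degeneration assay. IC50 reported.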

For test [2], the target named is T1, Mitogen-activated protein kinase kinase kinase 12 (Homo sapiens, UniProt Q12852).
T1 sequence (Q12852 whole entry): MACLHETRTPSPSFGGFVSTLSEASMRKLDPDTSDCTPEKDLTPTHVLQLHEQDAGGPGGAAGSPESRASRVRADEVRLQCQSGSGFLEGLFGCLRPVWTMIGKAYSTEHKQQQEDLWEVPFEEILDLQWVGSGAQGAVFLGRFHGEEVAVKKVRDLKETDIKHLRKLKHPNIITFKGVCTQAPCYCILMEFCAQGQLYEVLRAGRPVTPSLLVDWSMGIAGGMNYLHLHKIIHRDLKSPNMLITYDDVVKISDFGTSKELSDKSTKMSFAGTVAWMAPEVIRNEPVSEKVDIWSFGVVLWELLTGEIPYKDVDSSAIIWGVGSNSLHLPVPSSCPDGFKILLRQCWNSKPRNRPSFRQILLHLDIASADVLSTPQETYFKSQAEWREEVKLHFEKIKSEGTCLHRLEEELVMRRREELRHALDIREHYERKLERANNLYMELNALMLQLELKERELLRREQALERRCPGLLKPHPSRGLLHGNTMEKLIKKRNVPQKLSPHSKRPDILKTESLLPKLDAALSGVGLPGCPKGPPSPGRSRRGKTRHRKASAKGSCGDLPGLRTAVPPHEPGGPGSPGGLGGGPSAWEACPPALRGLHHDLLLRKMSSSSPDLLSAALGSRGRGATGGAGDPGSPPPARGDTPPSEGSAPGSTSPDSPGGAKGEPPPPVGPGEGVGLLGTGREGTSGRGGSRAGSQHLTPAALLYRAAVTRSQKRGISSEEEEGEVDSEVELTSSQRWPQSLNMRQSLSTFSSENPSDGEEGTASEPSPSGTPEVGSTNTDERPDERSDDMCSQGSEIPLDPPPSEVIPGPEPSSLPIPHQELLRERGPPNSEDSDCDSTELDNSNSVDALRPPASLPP
The test is described as follows: Inhibition of human DLK transfected in HEK293 cells assessed as JNK phosphorylation after 5.5 hrs by Hoechst-33342 staining-based assay. The format is cell-based.

Test [3] has as its target T1, Mitogen-activated protein kinase kinase kinase 12. The test is described as follows: Inhibition of DLK (unknown origin).

In the case of `N#Cc1ccnc(Nc2cc(C3CCN(C4COC4)CC3)cc(N3CCC3)n2)c1`, the IC50 turned out to be 448 nM in test [1] and 141 nM in test [2]. The affinity in test [3], expressed as Ki, was 8 nM.
Take `CC(=O)N1CCC(c2cc(Nc3cc(C(F)(F)F)ccn3)nc(N3CCC(F)(F)C3)c2)CC1`: the IC50 in test [1] amounted to 171 nM; in test [2], 69 nM. Affinity in test [3] was put at a Ki of 1 nM.
With `Cc1nc(Nc2cc(C(C)C)ccn2)cc(C2CCCN(C(=O)c3ccccc3)C2)n1` (racemic), the IC50 in test [2] was 1300 nM. The molecule further had a Ki in test [3] of 4 nM.
For `N#Cc1ccnc(Nc2cc(C3CCOCC3)cc(N3CCC(F)(F)C3)n2)c1` the same measures were 70 nM and 0.9 nM.
On to `CC(=O)N1CCC(c2cc(Nc3cc(C(F)(F)F)ccn3)nc(N3CCOCC3)n2)CC1`, for which the Ki in test [3] came to 431 nM.
Take `COc1ccnc(Nc2cc(C3CCCN(C(=O)c4ccccc4)C3)nc(C)n2)c1` (racemic): the IC50 in test [2] stood at 1000 nM. This molecule also came in with a Ki in test [3] of 57 nM.
As to `CCc1cc(C2CCN(C3COC3)CC2)cc(Nc2cc(C#N)ccn2)n1`, the values for the IC50 in test [1] and in test [2] were 916 nM and 213 nM, respectively.
Turning to `FC1(F)CCN(c2nc(Nc3cc(C(F)(F)F)ccn3)cc(C3CCCNC3)n2)C1` (stereo not drawn), in test [2], the IC50 was 408 nM. The molecule also yielded a Ki in test [3] of 7 nM.
With `CC(=O)N1CCC(c2cc(Nc3cc(C#N)ccn3)nc(N3CCC(F)(F)C3)c2)CC1`, in test [1], 180 nM corresponded to half-maximal inhibition (IC50). The Ki in test [3] was determined as 25 nM.
For the molecule `Cc1ccnc(Nc2cc(C3CCCN(C(=O)c4ccccc4)C3)nc(C)n2)c1` (racemic), the concentration for half-maximal inhibition (IC50) in test [2] worked out at 767 nM. The same molecule registered a Ki in test [3] of 85 nM.
Taken in the same sequence, the figures for `N#Cc1ccnc(Nc2cc(C3(C#N)CCOCC3)cc(N3CCC(F)(F)C3)n2)c1` were 79 nM and 5 nM.
In the case of `Cc1nc(Nc2cc(C(F)(F)F)ccn2)cc(C2CCCN(C(=O)c3ccccc3)C2)n1` (racemic), in test [2], the IC50 was determined as 229 nM. Besides, the affinity in test [3] corresponds to a Ki of 24 nM.
In test [3], `Cc1nc(Nc2ccccn2)cc(C2CCCN(C(=O)c3ccccc3)C2)n1` (racemic) came in with a Ki of 942 nM.
`Cc1nc(Nc2cc(C3CC3)ccn2)cc(C2CCCN(C(=O)c3ccccc3)C2)n1` (racemic): the IC50 in test [2] amounted to 486 nM. Further, the Ki in test [3] was found to be 18 nM.
Taken in the same sequence, the figures for `FC1(F)CCN(c2nc(Nc3cc(C(F)(F)F)ccn3)cc(C3CCOCC3)n2)C1` were 440 nM and 41 nM.
As to `N#Cc1ccnc(Nc2cc(C3CCN(C4COC4)CC3)cc(OC3CCC3)n2)c1`, the IC50 in test [1] came out at 46 nM; in test [2], 64 nM. The molecule also came in with a Ki in test [3] of 0.2 nM.
With `N#Cc1ccnc(Nc2cc(C3CCN(C4COC4)CC3)cc(C3CC3)n2)c1`, the IC50 in test [1] was determined as 155 nM; in test [2], 62 nM. Moreover, in test [3], the Ki is 1 nM.
As for `Cc1nc(Nc2ncc(C)s2)cc(C2CCCN(C(=O)c3ccccc3)C2)n1` (racemic), the IC50 in test [2] amounted to 641 nM. Also, the Ki in test [3] was determined as 35 nM.
On to `CC(=O)N1CCC(c2cc(Nc3cc(C(F)(F)F)ccn3)nc(N3CC(F)(F)C3)n2)CC1`, for which affinity in test [3] was put at a Ki of 166 nM. This lies in the sub-micromolar range.
Consider `CC(C)(O)c1cc(Nc2cc(C#N)ccn2)nc(N2CCC(F)(F)C2)c1`, for which the half-maximal inhibitory concentration (IC50) in test [1] amounted to 401 nM; in test [2] it was 125 nM. The Ki in test [3] was 5 nM.
Taken in the same sequence, the figures for `COC1CN(c2cc(C3CCN(C4COC4)CC3)cc(Nc3cc(C#N)ccn3)n2)C1` were 697 nM, 233 nM and 8 nM.
Regarding `Cc1cc(C2CCN(C3COC3)CC2)cc(Nc2cc(C#N)ccn2)n1`, the IC50 in test [2] turned out to be 1600 nM.
Take `FC(F)(F)c1ccnc(Nc2cc(C3CCCNC3)nc(N3CCCC3)n2)c1` (stereo not drawn): the IC50 in test [2] came to 109 nM. The same molecule came in with a Ki in test [3] of 7 nM.
For `CC(C)(C#N)c1cc(Nc2cc(C#N)ccn2)nc(N2CCC(F)(F)C2)c1` the same measures were 193 nM and 14 nM.
In the case of `Cc1nc(Nc2cc(C#N)ccn2)cc(C2CCCN(C(=O)c3ccccc3)C2)n1` (racemic), the IC50 in test [2] worked out at 1000 nM. Besides, the affinity in test [3], expressed as Ki, was 90 nM.
`Cc1nc(Nc2cc(C(F)(F)F)ccn2)cc(C2CCCNC2)n1` (racemic) gave a Ki in test [3] of 725 nM.
As for `CC(=O)N1CCC(c2cc(Nc3cc(C(F)(F)F)ccn3)nc(N3CCC(F)(F)C3)n2)CC1`, the IC50 in test [2] was determined as 300 nM. This molecule had a Ki in test [3] of 33 nM.
As for `N#Cc1ccnc(Nc2cc(C3CN(C4COC4)C3)cc(N3CCC(F)(F)C3)n2)c1`, the IC50 in test [1] was 99 nM; in test [2], 57 nM. Affinity in test [3] was put at a Ki of 0.7 nM.
